{"source": "paper PMC4544744", "about": "(Nature chemical biology, 2015)", "key": {"[1]": {"target": "T1, Dcs1p WT (H268N) (Saccharomyces cerevisiae, UniProt Q06151, H268N)", "T1 sequence (Q06151 whole entry H268N)": "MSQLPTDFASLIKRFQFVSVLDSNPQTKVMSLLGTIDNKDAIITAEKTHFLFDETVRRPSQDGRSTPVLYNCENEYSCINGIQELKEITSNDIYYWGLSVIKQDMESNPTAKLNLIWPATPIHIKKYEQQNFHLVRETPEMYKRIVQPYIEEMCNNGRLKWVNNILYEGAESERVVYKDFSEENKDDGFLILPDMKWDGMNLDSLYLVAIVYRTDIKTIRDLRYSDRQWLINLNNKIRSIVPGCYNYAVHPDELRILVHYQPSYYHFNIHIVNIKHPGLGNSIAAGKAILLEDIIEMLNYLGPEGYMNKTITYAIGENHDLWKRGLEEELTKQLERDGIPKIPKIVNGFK", "assay": "Methyl NMR spectra, formation of asymmetric conformation", "set-up": "species or system S. cerevisiae"}, "[2]": {"test_system": "WT Dcs1p", "assay": "31P NMR degradation", "type": "biochemical, S. cerevisiae", "in_short": "(§1)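 Recombinant S. cerevisiae Dcs1p, expressed in E. coli BL21(DE3) codon plus and purified by Ni-NTA, TEV tag cleavage and size exclusion into 25 mM Hepes pH 8.0, 25 mM NaCl made in 100% D2O. 0.5 mM m7GpppG mixed with 50 nM enzyme at 27°C. Successive 31P spectra recorded over several hours, following substrate conversion to m7GMP and GDP.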"}, "[3]": {"test_system": "DcpS", "details": "cited from earlier work"}, "[4]": {"target": "Dcs1p WT (H268N), full length (Saccharomyces cerevisiae, UniProt Q06151, H268N)", "sequence (Q06151 whole entry H268N, the tested form may be a part)": "as the sequence (Q06151 whole entry H268N) above", "assay": "ITC", "type": "binding, S. cerevisiae", "in_short": "(§2)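 Recombinant yeast Dcs1p carrying H268N, full length or C-terminal domain, purified by Ni-NTA, TEV cleavage and size exclusion. ITC at 25°C: m7GpppG or m7GMP injected into 0.5 mM enzyme solution.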"}, "[5]": {"target": "T2, Dcs1p K126A (H268N) (Saccharomyces cerevisiae, UniProt Q06151, H268N/K126A)", "T2 sequence (Q06151 whole entry K126A/H268N)": "as the sequence (Q06151 whole entry H268N) above, with K126A counted along it", "assay": "ITC", "type": "binding, S. cerevisiae", "in_short": "as §2"}, "[6]": {"target": "T1, Dcs1p WT (H268N)", "assay": "Longitudinal exchange NMR, domain flipping motions", "set-up": "species or system S. cerevisiae", "in_short": "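Methyl-TROSY longitudinal exchange spectra recorded with m7GpppG at 1:1, 1:2.5, 1:5 and 1:20 molar ratios. Mixing times 3–1000 ms. Rates fitted from auto- and cross-peak intensities versus mixing time.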"}, "[7]": {"test_system": "Dcs1p Y94A", "assay": "31P NMR degradation", "type": "biochemical, S. cerevisiae", "details": "Y94A enzyme; 31P NMR time series, 14 h", "in_short": "as §1"}, "[8]": {"target": "T1, Dcs1p WT (H268N)", "assay": "NMR titration", "set-up": "species or system S. cerevisiae", "details": "Kd open site (second binding event), determined using NMR", "in_short": "(§3)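 Deuterated, Ile/Met methyl-labelled Dcs1p (H268N), 0.25 mM dimer in D2O buffer pH 8.0 at 27°C. Methyl-TROSY spectra recorded during stepwise m7GpppG addition, up to 20 molar equivalents (5 mM). Peak positions and intensities from all titration points fitted simultaneously to a sequential two-site binding model. Kd given as mean ± s.d. from Monte Carlo simulations varying data within their errors.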"}, "[9]": {"test_system": "Dcs1p K126A", "assay": "Longitudinal exchange NMR, domain flipping motions", "set-up": "species or system S. cerevisiae"}, "[10]": {"target": "T2, Dcs1p K126A (H268N)", "assay": "NMR titration", "set-up": "species or system S. cerevisiae", "details": "Kd open site (second binding event), determined using NMR", "in_short": "as §3"}, "[11]": {"test_system": "Dcs1p K126A", "assay": "31P NMR degradation", "type": "biochemical, S. cerevisiae", "details": "high substrate excess"}}, "note": "Several values for one entry are separate records, joined by “and”; a condition that tells them apart may be missing. Equal entries are not always repeated."}
{"smiles": "Nc1nc2c(ncn2[C@@H]2O[C@H](COP(=O)(O)OP(=O)(O)OP(=O)(O)OC[C@H]3O[C@@H](n4cnc5c(=O)[nH]c(N)nc54)[C@H](O)[C@@H]3O)[C@@H](O)[C@H]2O)c(=O)[nH]1", "note": "[GpppG]", "values": [{"measurement": "formation of asymmetric conformation", "setting": "[1]", "value": "observed no resonances corresponding to the asymmetric conformation"}, {"measurement": "enzymatic turnover / hydrolysis", "setting": "[2]; WT enzyme, 31P NMR time series, 14 h", "value": "did not detect enzymatic turnover"}]}
{"smiles": "C[n+]1cn([C@@H]2O[C@H](COP(=O)(O)OP(=O)(O)O)[C@@H](O)[C@H]2O)c2nc(N)[nH]c(=O)c21", "note": "[m^7GDP, 7-methylguanosine diphosphate]", "values": [{"measurement": "hydrolysis", "setting": "[3]", "value": "not hydrolysed efficiently"}]}
{"smiles": "C[n+]1cn([C@@H]2O[C@H](COP(=O)([O-])O)[C@@H](O)[C@H]2O)c2nc(N)[nH]c(=O)c21", "note": "[m7GMP, m^7G monophosphate]", "values": [{"measurement": "formation of asymmetric conformation", "setting": "[1]", "value": "preserves the asymmetric form of the complex"}, {"measurement": "Kd", "setting": "[4]; Kd (single-step binding, closed binding site), ITC, DcpS H268N", "value": "1.1 ± 0.6", "unit": "µM"}, {"measurement": "factor weaker interaction with closed binding site than the substrate", "setting": "[4]; product vs substrate", "value": 4}, {"measurement": "interaction with the second, open binding site", "setting": "[4]; using ITC and NMR", "value": "not able to detect an interaction"}]}
{"smiles": "C[n+]1cn([C@@H]2O[C@H](COP(=O)([O-])OP(=O)(O)OP(=O)(O)OC[C@H]3O[C@@H](n4cnc5c(=O)[nH]c(N)nc54)[C@H](O)[C@@H]3O)[C@@H](O)[C@H]2O)c2nc(N)[nH]c(=O)c21", "note": "[m7GpppG]", "values": [{"measurement": "Kd", "setting": "[5]", "value": 0.24, "unit": "µM"}, {"measurement": "domain flipping (exchange) rate", "setting": "[6]; 20-fold excess of substrate over dimeric enzyme, inactive H268N", "value": "35.4 (± 4.8) s^−1 and 35.4 s^−1"}, {"measurement": "Flipping rate", "setting": "[6]; low substrate excess", "value": 8, "unit": "Hz"}, {"measurement": "enzymatic turnover / hydrolysis", "setting": "[7]", "value": "did not detect enzymatic turnover"}, {"measurement": "Kd", "setting": "[8]", "value": 105, "unit": "µM"}, {"measurement": "Turnover rate (kcat)", "setting": "[2]; high substrate excess, 0.5 mM substrate, 50 nM enzyme, 27°C", "value": "0.27 s^−1 under high substrate excess"}, {"measurement": "Flipping rate", "setting": "[9]; K126A (H268N), under high and low substrate excess", "value": "< 1 Hz under high and low substrate excess"}, {"measurement": "domain flipping rate", "setting": "[9]; K126A, substrate excess, based on detection limit of the experiment", "value": "less than 1 s^−1"}, {"measurement": "Kd", "setting": "[10]", "value": 196, "unit": "µM"}, {"measurement": "Turnover rate (kcat)", "setting": "[11]", "value": "0.48 s^−1 under high substrate excess"}]}
